{
  "source": "ChEMBL document CHEMBL1926577",
  "about": "“Novel 1,3,4-heterodiazole analogues: synthesis and in-vitro antitumor activity” (2012)",
  "assay_type_in_all_cases": "functional",
  "key": {"[1]": {"experiment": "Growth inhibition of human prostate cancer cells after 48 hrs by coulter counter method", "conditions": "Cancer cell lines", "outline": "(§1)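 NCI 60-line panel cells. Compound is dissolved in DMSO and diluted in phosphate-buffered saline, with final DMSO below 1%. It is added in duplicate wells to cultures at 6 × 10⁴ cells/ml and held at 37 °C, 5% CO₂, humidified, for 48 h. Cells are diluted 10-fold in saline, counted by Coulter counter and dilution-corrected. Vehicle controls contain PBS plus DMSO.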"}, "[2]": {"tested_on": "MOLT-4", "experiment": "Growth inhibition of human MOLT4 cells at 10 uM after 48 hrs by coulter counter method", "conditions": "MOLT-4, 48 h, read-out: GI", "outline": "(§2)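 NCI 60-cell-line panel, single dose. Compound dissolved first in DMSO, then diluted in phosphate-buffered saline so that every final dilution held under 1% DMSO. Duplicate wells received cells at 6 × 10⁴ cells/ml. Controls held PBS/DMSO at the same dilution. Plates were incubated 48 h at 37 °C under 5% CO₂. Cells were then diluted 10-fold in saline and counted on a Coulter counter, with counts corrected for the dilution. Results are given as percent growth inhibition.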"}, "[3]": {"tested_on": "UACC-257", "experiment": "Growth inhibition of human UACC257 cells at 10 uM after 48 hrs by coulter counter method", "conditions": "UACC-257, 48 h, read-out: GI", "outline": "as §2"}, "[4]": {"tested_on": "Malme-3M", "experiment": "Growth inhibition of human MALME-3M cells at 10 uM after 48 hrs by coulter counter method", "outline": "as §2"}, "[5]": {"experiment": "Growth inhibition of human breast cancer cells after 48 hrs by coulter counter method", "conditions": "Cancer cell lines", "outline": "as §1"}, "[6]": {"tested_on": "HCT-116", "experiment": "Growth inhibition of human HCT116 cells at 10 uM after 48 hrs by coulter counter method", "conditions": "HCT-116, 48 h, read-out: GI", "outline": "as §2"}, "[7]": {"tested_on": "LOX IMVI", "experiment": "Growth inhibition of human LOXIMVI cells at 10 uM after 48 hrs by coulter counter method", "outline": "as §2"}, "[8]": {"tested_on": "NCI-H322M", "experiment": "Growth inhibition of human NCI-H322M cells at 10 uM after 48 hrs by coulter counter method", "conditions": "read-out: GI", "outline": "as §2"}, "[9]": {"tested_on": "KM12", "experiment": "Growth inhibition of human KM12 cells at 10 uM after 48 hrs by coulter counter method", "conditions": "KM12, 48 h, read-out: GI", "outline": "as §2"}, "[10]": {"tested_on": "SNB-19", "experiment": "Growth inhibition of human SNB19 cells at 10 uM after 48 hrs by coulter counter method", "conditions": "SNB-19, 48 h, read-out: GI", "outline": "as §2"}, "[11]": {"tested_on": "SK-MEL-28", "experiment": "Growth inhibition of human SK-MEL-28 cells at 10 uM after 48 hrs by coulter counter method", "conditions": "SK-MEL-28, 48 h, read-out: GI", "outline": "as §2"}, "[12]": {"tested_on": "HT-29", "experiment": "Growth inhibition of human HT-29 cells at 10 uM after 48 hrs by coulter counter method", "conditions": "HT-29, 48 h, read-out: GI", "outline": "as §2"}, "[13]": {"tested_on": "SK-MEL-5", "experiment": "Growth inhibition of human SK-MEL-5 cells at 10 uM after 48 hrs by coulter counter method", "conditions": "SK-MEL-5, 48 h, read-out: GI", "outline": "as §2"}, "[14]": {"tested_on": "M14", "experiment": "Growth inhibition of human M14 cells at 10 uM after 48 hrs by coulter counter method", "conditions": "M14, 48 h, read-out: GI", "outline": "as §2"}, "[15]": {"tested_on": "HL-60(TB)", "experiment": "Growth inhibition of human HL-60(TB) cells at 10 uM after 48 hrs by coulter counter method", "conditions": "HL-60, 48 h, read-out: GI", "outline": "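Single-dose screen on the NCI 60-line panel (leukemia subpanel). Compound is dissolved in DMSO and diluted in PBS, with final DMSO below 1%. Duplicate wells hold 6 × 10⁴ cells/ml at 37 °C, 5% CO₂, for 48 h. Cells are counted by Coulter counter after 10-fold saline dilution. Read-out is percent growth versus PBS/DMSO controls, expressed as % growth inhibition.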"}, "[16]": {"tested_on": "SR", "experiment": "Growth inhibition of human SR cells at 10 uM after 48 hrs by coulter counter method", "conditions": "read-out: GI", "outline": "as §2"}, "[17]": {"conditions": "read-out: LC50 (the source's name)"}},
  "note": "The source made the active and inactive calls. No cut-off for these calls is given here.",
  "data": [
    {"smiles": "O=C1CN2N=C(c3ccccc3)SC2=N1", "values": [
      {"measurement": "GI50", "setting": "[1]", "value": 7.6, "unit": "µM"},
      {"measurement": "TGI", "setting": "[1]", "value": 18.3, "unit": "µM"},
      {"measurement": "CC50", "setting": "[1]; [17]", "value": 50.8, "unit": "µM"},
      {"measurement": "inhibition of growth at 10 µM", "setting": "[2]", "value": 37.5, "unit": "%"},
      {"measurement": "inhibition of growth at 10 µM", "setting": "[3]", "value": 48.4, "unit": "%"},
      {"measurement": "growth inhibition (GI)", "setting": "[4]", "value": "Active"},
      {"measurement": "GI50", "setting": "[5]", "value": 6.9, "unit": "µM"},
      {"measurement": "TGI", "setting": "[5]", "value": 23.7, "unit": "µM"},
      {"measurement": "CC50", "setting": "[5]; [17]", "value": 71.3, "unit": "µM"},
      {"measurement": "inhibition of growth at 10 µM", "setting": "[6]", "value": 42.6, "unit": "%"},
      {"measurement": "growth inhibition (GI)", "setting": "[7]", "value": "Active"},
      {"measurement": "inhibition of growth at 10 µM", "setting": "[8]", "value": 22.1, "unit": "%"},
      {"measurement": "inhibition of growth at 10 µM", "setting": "[9]", "value": 21.8, "unit": "%"},
      {"measurement": "inhibition of growth at 10 µM", "setting": "[10]", "value": 23.2, "unit": "%"},
      {"measurement": "inhibition of growth at 10 µM", "setting": "[11]", "value": 10.4, "unit": "%"},
      {"measurement": "inhibition of growth at 10 µM", "setting": "[12]", "value": 36.2, "unit": "%"},
      {"measurement": "inhibition of growth at 10 µM", "setting": "[13]", "value": 35.2, "unit": "%"},
      {"measurement": "inhibition of growth at 10 µM", "setting": "[14]", "value": 30.2, "unit": "%"},
      {"measurement": "inhibition of growth at 10 µM", "setting": "[15]", "value": 21, "unit": "%"},
      {"measurement": "inhibition of growth at 10 µM", "setting": "[16]", "value": 36.3, "unit": "%"}
    ]}
  ]
}
